Bioassay records deposited in PubChem by several laboratories.
Hits are enriched below; roughly 4.7% of the tested compounds scored in any of these assays.
RGS4 block – inhibitors of human RGS4; HEK293 M3R/RGS4 inducible, Fluo-4 calcium flux; stronger effect = higher value; triggered by carbachol at its EC20; B-score at 10 µM; 310,000 compounds, 0.45% hits;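 active = B-score, a plate-corrected calcium signal, over three deviations above library mean, with baseline fluorescence within five deviations of library mean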;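 note: RGS4 expression induced by doxycycline in cells with stable M3 receptor; B-score is computed from the integrated fluorescence ratio over baseline after carbachol; higher B-score means a larger calcium signal and so more RGS4 inhibition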
Target sequence (P49798 whole entry, looked up): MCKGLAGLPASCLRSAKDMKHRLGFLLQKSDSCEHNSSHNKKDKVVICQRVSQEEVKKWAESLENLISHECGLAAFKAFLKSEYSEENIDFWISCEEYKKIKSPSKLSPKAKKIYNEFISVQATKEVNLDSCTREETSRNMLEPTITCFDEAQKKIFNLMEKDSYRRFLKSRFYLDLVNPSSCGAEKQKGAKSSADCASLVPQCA
MrgX1 ag – activates human MrgX1 receptor signaling | AID 588627 | Q96LB2 | 310,000 compounds, 0.44% hits | B-score at 10 µM | MrgX1-HEK293 cells, Fluo-4 calcium fluorescence, agonist mode; stronger effect = higher value;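 active = calcium response B-score plate-corrected fluorescence ratio at least 3 library SD, with starting fluorescence B-score inside 5 SD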
Target sequence (Q96LB2 whole entry, looked up): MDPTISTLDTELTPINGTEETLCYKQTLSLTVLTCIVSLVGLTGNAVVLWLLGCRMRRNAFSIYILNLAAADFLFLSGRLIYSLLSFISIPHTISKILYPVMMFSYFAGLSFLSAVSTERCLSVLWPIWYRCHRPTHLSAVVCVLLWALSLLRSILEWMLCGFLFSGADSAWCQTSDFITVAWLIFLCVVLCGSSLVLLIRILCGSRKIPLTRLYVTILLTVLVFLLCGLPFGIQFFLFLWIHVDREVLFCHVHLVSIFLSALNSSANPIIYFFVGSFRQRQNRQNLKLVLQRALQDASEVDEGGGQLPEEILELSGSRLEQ
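Material: MrgX1-expressing HEK293 cells; input: 15,000 cells per well; doses: test compound given as first of three sequential additions; schedule: overnight plating before 1 h dye loading; technique: Fluo-4 NW calcium-flux fluorescence, kinetic read; evaluation: baseline-normalised fluorescence change ratio, B-scored; control set: plate-wise positive and negative controls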
MrgX1 PAM – allosterically activates human MrgX1 receptor signaling | AID 588675 | MrgX1-HEK293, Fluo-4 calcium flux, FDSS; stronger effect = higher value | B-score at 10 µM | 310,000 compounds, 0.63% hits | Q96LB2;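 active = plate-corrected calcium response at least 3 library SD above typical, normal starting fluorescence, not activating the receptor alone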;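 note: compound read alongside a low EC10 to EC30 dose of BAM8-22 agonist; peak minus trough fluorescence over baseline measured at the second addition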
RGS4 pot – RGS4 potentiation or activation; HEK293 M3R/inducible RGS4, carbachol calcium flux Fluo4; stronger effect = lower value; B-score at 10 µM; 310,000 compounds, 0.92% hits; AID 463111;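 active = B-score of the integrated calcium signal more than 4 SD below the library mean, with starting fluorescence not abnormally high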;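 note: negative B-score means reduced calcium response which marks RGS4 activation or potentiation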
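Test system: HEK293 cells with stable M3R and inducible RGS4; also added: carbachol at ECmax as muscarinic agonist stimulus; schedule: dye loading 30 min 37 °C, buffer rest 30 min RT; technique: kinetic calcium fluorescence imaging with Fluo4-AM dye, 2 µM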
MrgX1 antag – antagonists of human MrgX1 receptor | MRGX1-HEK293 calcium flux, Fluo-4, BAM8-22 antagonism; stronger effect = lower value | 310,000 compounds, 1.3% hits | Q96LB2 | B-score at 10 µM;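 active = calcium-response B-score plate-corrected more than 3 library SD below zero, starting fluorescence within 5 deviations, no agonist response on first addition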;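 note: peak minus trough fluorescence over baseline after final BAM8-22 challenge near maximal dose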
KCC2 mod – modulators of human KCC2 chloride dependent transport; KCC2 cells, thallium flux FluoZin-2 fluorescence; 190,000 compounds, 2.2% hits; Q9H2X9; B-score of Tl+ flux slope (higher = more flux/activation; lower = inhibition) at 10 µM;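 active = thallium flux slope and its plate-corrected score both differing from the plate sample mean at a set confidence after two filtering rounds, in either direction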;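 note: slope of fluorescence scaled to starting intensity during 10 to 20 s after thallium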
KCC2 sec1 – KCC2 (human) modulation, secondary assay; shares compounds with KCC2 mod; HEK293-KCC2, thallium flux, FluoZin2 fluorescence; stronger effect = higher value; normalised thallium flux (F/F0 slope) at 10 µM; 3,700 compounds, 15% hits;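 active = thallium flux slope above the same plate's solvent-only control mean plus 3 SD; inconclusive = the two replicate wells disagree; inactive = no significant difference from solvent-only control wells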
KCC2 bumet counter – bumetanide-insensitive thallium flux in KCC2 cells with ouabain, counter-screen. HEK293-KCC2 + bumetanide/ouabain, thallium flux FluoZin2; stronger effect = higher value. shares compounds with KCC2 mod. normalized thallium flux at 10 µM. 3,700 compounds, 49% hits;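 active = thallium entry rate above the same plate's blocked-transporter control wells by more than 3 SD; inconclusive = the two repeat wells disagree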;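 note: raw slope of fluorescence over initial fluorescence between 10 and 20 s after thallium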
KCC2 secondary2 – KCC2 (human) modulation, second secondary assay. shares compounds with KCC2 mod. HEK293-KCC2, thallium flux FluoZin2 fluorescence; actives lie on both sides; F/F0 rise rate, 10–20 s post-thallium. normalized thallium flux at 10 µM. 3,700 compounds, 23% hits. AID 1715;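 active = thallium flux slope more than 3 SD above or below the plate's solvent-only control mean, mostly below; inconclusive = the two repeat wells disagreed; inactive = no significant shift from solvent-only controls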
HEK counter1 – acts in parental HEK cells, KCC2 counter-screen; shares compounds with KCC2 mod; HEK293 parental cells, thallium flux FluoZin2, ouabain; baseline-ratio fluorescence slope, 10–20 s after thallium; thallium flux rate (normalised fluorescence) at 10 µM; 3,700 compounds, 46% hits; AID 1716;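 active = thallium flux rate significantly above the same plate's solvent-only control wells, beyond their mean plus 3 SD; inconclusive = the two replicate wells gave conflicting results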
KCC2 retest ouab – confirmation of human KCC2 modulators with ouabain | raw Tl+ flux slope (below DMSO = inhibition, above = activation) at 10 µM | 3,700 compounds, 48% hits | shares compounds with KCC2 mod | HEK293-KCC2, thallium flux FluoZin2 fluorescence; bidirectional: low = inhibitor, high = activator;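 active = thallium flux slope beyond 3 SD from same-plate DMSO control mean in most replicates, usually higher, sometimes lower; inconclusive = repeat tests gave conflicting results; inactive = no significant difference from controls in most replicates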;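 note: slope of initial-normalized fluorescence between seconds 10 and 20 after thallium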
HEK293 Tl flux2 – parental HEK flux effect, counter-screen 2; shares compounds with KCC2 mod; HEK293 parental, thallium flux FluoZin-2 fluorescence slope; thallium flux slope at 10 µM; 3,700 compounds, 33% hits; AID 1718;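 active = thallium flux slope above the same plate's solvent-control mean plus 3 SD in both duplicate wells; inconclusive = duplicate wells that disagreed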;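 note: run without ouabain in cells lacking the KCC2 cotransporter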
Each line names hits and unclear results; the compound was inactive in the other large screens (follow-up assays come after a bar, where shown).

O=C(Nc1ccc(-n2cc(Br)cn2)cc1)c1ccncc1	none (no result: KCC2 mod)
Cc1ccc(/C=N/N2CCN(Cc3ccccc3)CC2)cc1	none
O=C(NC(=S)Nc1ccc(CN2CCOCC2)cc1)c1ccc(-c2ccc(Br)cc2)o1	KCC2 mod 5.3 | KCC2 sec1 inactive | KCC2 bumet counter inactive | KCC2 secondary2 inactive | HEK counter1 0.018 | KCC2 retest ouab inconclusive | HEK293 Tl flux2 inactive
O=C(O)CCC(=O)Nc1sc2c(c1C(=O)Nc1cccc3ccccc13)CCCCC2	none
COc1ccccc1N=Cc1c(C)[nH]n(-c2ccc(C)cc2C)c1=O	none
N#C/C(=C\c1ccccc1[N+](=O)[O-])C(=O)NCc1ccccc1	none
S=C1CSc2ccccc2N1	KCC2 mod 8.6 | KCC2 sec1 inactive | KCC2 bumet counter 0.016 | KCC2 secondary2 inactive | HEK counter1 0.014 | KCC2 retest ouab inconclusive | HEK293 Tl flux2 0.014
O=C(O)c1ccc(CSc2nc(-c3ccccc3)cc(C(F)(F)F)n2)cc1	none
COc1ccc(CN2CCN(Cc3c[nH]c4ccccc34)CC2CCO)c(F)c1 (configuration not stated)	none (no result: KCC2 mod)
O=C(NNc1nc(-c2ccccc2)cs1)c1ccccc1	KCC2 mod -5.9 | KCC2 sec1 inactive | KCC2 bumet counter inconclusive | KCC2 secondary2 0.025 | HEK counter1 inactive | KCC2 retest ouab 0.014 | HEK293 Tl flux2 inactive
CSc1ccccc1NC(=O)c1cnccn1	KCC2 mod 3.42 | KCC2 sec1 inactive | KCC2 bumet counter inactive | KCC2 secondary2 inactive | HEK counter1 inactive | KCC2 retest ouab inactive | HEK293 Tl flux2 inactive
Cc1nc(=S)c2c([nH]1)-c1ccccc1CC21CCCCC1	KCC2 mod 77 | KCC2 sec1 0.02 | KCC2 bumet counter 0.1 | KCC2 secondary2 inactive | HEK counter1 0.04 | KCC2 retest ouab 0.068 | HEK293 Tl flux2 0.011
CC1CCCCC1NC(=O)C(Cc1ccccc1)NS(=O)(=O)c1cccs1 (configuration not stated)	none (no result: KCC2 mod)
CN(Cc1ccccc1)C(=O)CSc1nc2ccccc2c(=O)n1Cc1ccco1	KCC2 mod -3.5 | KCC2 sec1 inactive | KCC2 bumet counter 0.0031 | KCC2 secondary2 0.026 | HEK counter1 0.0058 | KCC2 retest ouab 0.015 | HEK293 Tl flux2 inconclusive
O=C(O)c1cc(O)ccc1NC(=O)C(c1ccccc1)c1ccccc1	none (no result: KCC2 mod)
COc1cccc(CN(C)C(=O)c2ccc(Oc3ccccc3)cc2)c1OC	none (no result: KCC2 mod)
CC(C)c1ccc(C(=O)NCCCN2CCOCC2)cc1	none (no result: KCC2 mod)
Cc1cc(NC(=O)CSc2nnc(C)n2C)no1	none (no result: KCC2 mod)
CC(CCc1ccccc1)NC(=O)C(Cc1ccccc1)NS(=O)(=O)c1cccs1 (configuration not stated)	KCC2 mod -3.6 | KCC2 sec1 inactive | KCC2 bumet counter inactive | KCC2 secondary2 inconclusive | HEK counter1 inconclusive | KCC2 retest ouab 0.015 | HEK293 Tl flux2 inactive
c1ccc(-c2cncn2-c2ccccc2)cc1	none (no result: KCC2 mod)
COC(=O)c1cnc(NNC(=O)c2ccc([N+](=O)[O-])cc2)nc1C(F)(F)F	KCC2 mod 3.5 | KCC2 sec1 inactive | KCC2 bumet counter 0.011 | KCC2 secondary2 inactive | HEK counter1 inconclusive | KCC2 retest ouab inactive | HEK293 Tl flux2 inactive
CC(C)(C)C(=O)NC(=S)NNC(=O)c1ccncc1	none
Cc1ccc(S(=O)(=O)N(C)c2ccc(OCC(=O)NCC3(N(C)C)CCCCC3)cc2)cc1	none (no result: KCC2 mod)
O=C(NNC(=O)c1ccc(Cn2cccn2)o1)NC12CC3CC(CC(C3)C1)C2	none (no result: KCC2 mod)
O=C1NCC(COCc2ccco2)O1 (configuration not stated)	KCC2 mod -4.8 | KCC2 sec1 inactive | KCC2 bumet counter inactive | KCC2 secondary2 inactive | HEK counter1 inconclusive | KCC2 retest ouab inactive | HEK293 Tl flux2 inactive
COc1ccc(C2=C(N)c3ccccc3C2=O)cc1	none (no result: KCC2 mod)
COc1ccc(NC(=O)CSc2nnc(-c3cccnc3)o2)c(OC)c1	none (no result: KCC2 mod)
C/C(N)=C(/C#N)C(=O)CSc1cc(C)c2cc(C)cc(C)c2n1	KCC2 mod 4.12 | KCC2 sec1 inactive | KCC2 bumet counter inactive | KCC2 secondary2 inactive | HEK counter1 inconclusive | KCC2 retest ouab inactive | HEK293 Tl flux2 inactive
COc1cccc(CC(NC(C)=O)C(=O)NC2CCN(S(=O)(=O)c3ccc(NC(C)=O)cc3)CC2)c1OC (configuration not stated)	none (no result: KCC2 mod)
COC(=O)c1cccc(N(CC(=O)NC2CCCC2)C(=O)CCC(=O)Nc2cc(C)on2)c1	none (no result: KCC2 mod)
Cc1ccc(-n2nc(C(=O)O)cc2-c2ccc(Cl)cc2)cc1	KCC2 mod -3.7 | KCC2 sec1 inactive | KCC2 bumet counter inactive | KCC2 secondary2 inactive | HEK counter1 inactive | KCC2 retest ouab 0.017 | HEK293 Tl flux2 inactive
COc1ccc(N(CCC(=O)Nc2ccccc2F)S(=O)(=O)c2ccc(C)cc2C)cc1	none (no result: KCC2 mod)
CC(=O)Nc1ccc(NC(=O)CSc2nnc(-c3cccs3)n2N)cc1	none (no result: KCC2 mod)
CC(=O)/C(N=Nc1cccc(C(F)(F)F)c1)=C(\C)O	none
